ChEMBL document CHEMBL5107945, “Synthesis and biological evaluation of bergenin derivatives as new immunosuppressants” (RSC Med Chem, 2021)

Columns and labels:
[1] = Inhibition of ConA-induced proliferation of BALB/c mouse splenocyte at 10 uM incubated for 48 hrs by CCK-8 assay relative to control; assay type: functional
Summary of the method: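 Male BALB/c mouse splenocytes (6–8 weeks; red cells lysed with 0.84% NH4Cl), 5 × 10^5 cells/well in RPMI-1640 with 10% FBS and pen/strep, were stimulated with 5 μg/mL Con A with or without 10 μM compound for 48 h at 37 °C, 5% CO2. CCK-8 was added for 3 h and OD450 read. Inhibition was calculated against Con A-only wells; means ± SEM, ≥3 independent experiments.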

[2] = Inhibition of ConA-induced IL-4 secretion in BALB/c mouse splenocyte at 10 uM incubated for 48 hrs by ELISA relative to control; assay type: functional
Summary of the method: (§1)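 Male BALB/c splenocytes, 5 × 10^5 cells/well, were treated with Con A (5 μg/mL) plus compound at 5 or 10 μM for 48 h at 37 °C, 5% CO2. Plates were spun at 4 °C, 1500 rpm, 5 min. Cell-free supernatant IFN-γ or IL-4 was measured by capture-antibody ELISA. Inhibition was calculated against Con A-only wells; means ± SEM, ≥3 independent experiments.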

[3] = Inhibition of ConA-induced proliferation of BALB/c mouse splenocyte incubated for 48 hrs by CCK-8 assay relative to control; assay type: functional, cell-based
Summary of the method: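 IC50 was measured only for compounds giving over 50% inhibition at 10 μM. Con A (5 μg/mL)-stimulated male BALB/c splenocytes, 5 × 10^5 cells/well in RPMI-1640/10% FBS, were cultured 48 h at 37 °C, 5% CO2. Read-out was CCK-8, 3 h incubation, OD450. IC50 came from at least three independent tests.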

[4] = Inhibition of ConA-induced IFN-gamma secretion in BALB/c mouse splenocyte at 10 uM incubated for 48 hrs by ELISA relative to control; assay type: functional; summary of the method: as §1
[5] = Cytotoxicity against human Jurkat cells assessed as reduction in cell viability incubated for 48 hrs by CCK-8 assay; assay type: toxicity, cell-based
Summary of the method: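 Human Jurkat T-leukemia cells in RPMI-1640 with 10% FBS and pen/strep, 2.5 × 10^4 cells/well, were exposed to serially diluted compound at 37 °C for 48 h. Viability was read by CCK-8 (3 h, OD450). IC50 is the concentration reducing viability to 50%.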

[6] = Selectivity index, ratio of IC50 for cytotoxicity against human Jurkat cells to IC50 for inhibition of ConA-induced proliferation of BALB/c mouse splenocyte; assay type: toxicity, cell-based; settings: mouse (splenocytes), ConA-stimulated mouse splenocytes, read-out: Ratio IC50
Summary of the method: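 Ratio of Jurkat IC50 to splenocyte IC50. Jurkat: 2.5 × 10^4 cells/well, serial dilutions, 48 h, 37 °C, CCK-8 viability. Splenocytes: BALB/c cells, 5 × 10^5/well, with 5 μg/mL Con A, 48 h, 37 °C, 5% CO2, CCK-8 read at OD450.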

[7] = Inhibition of ConA-induced proliferation of BALB/c mouse splenocyte at 1 uM incubated for 48 hrs by CCK-8 assay relative to control; assay type: functional
Summary of the method: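 Positive-control condition: cyclosporine A at 1 μM in the same Con A (5 μg/mL)-stimulated BALB/c splenocyte culture, 5 × 10^5 cells/well, 48 h at 37 °C, 5% CO2. Proliferation was read by CCK-8 (3 h, OD450) against Con A-only wells.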

With `CCCCCOc1cc2c(c(OCCCCC)c1OC)[C@@H]1O[C@H](CO)[C@@H](O)[C@H](O)[C@H]1OC2=O` the inhibition at 10 µM [1] was 5.4%.

With `CCCCCCCOc1cc2c(c(OCCCCCCC)c1OC)[C@@H]1O[C@H](CO)[C@@H](O)[C@H](O)[C@H]1OC2=O` the inhibition at 10 µM [1] was 99%, the inhibition at 10 µM [2] was 98.6% and the IC50 [3] was 7.21 µM. For the same compound, the inhibition at 10 µM [4] was 102% and the IC50 at 48 h [5] was 4.18 µM.

With `CCCCOc1cc2c(c(OCCCC)c1OC)[C@@H]1O[C@H](CO)[C@@H](O)[C@H](O)[C@H]1OC2=O` the inhibition at 10 µM [1] was -9.27%.

With `CCCCCCCCOc1cc2c(c(OCCCCCCCC)c1OC)[C@@H]1O[C@H](CO)[C@@H](O)[C@H](O)[C@H]1OC2=O` the inhibition at 10 µM [1] was -21.5%.

Work on `COc1c(OCc2ccccc2)cc2c(c1OCc1ccccc1)[C@@H]1O[C@H](CO)[C@@H](O)[C@H](O)[C@H]1OC2=O` yielded an inhibition at 10 µM [1] of -5.95%.

`CCCCCCCCCCOc1cc2c(c(OCCCCCCCCCC)c1OC)[C@@H]1O[C@H](CO)[C@@H](O)[C@H](O)[C@H]1OC2=O` showed an inhibition at 10 µM [1] of 15.4%.

`COc1c(OCc2ccccc2)cc2c(c1OCc1ccccc1)[C@@H]1O[C@@H]3CO[C@@H](c4ccccc4)O[C@H]3[C@H](NS(C)(=O)=O)[C@H]1OC2=O` showed an inhibition at 10 µM [1] of 84.9%, an inhibition at 10 µM [2] of 67.5% and an IC50 [3] of 5.39 µM. It also gave an inhibition at 10 µM [4] of 71.1%, a selectivity ratio [6] of 6 and an IC50 at 48 h [5] of 33.1 µM.

With `COc1c(OCc2ccccc2)cc2c(c1OCc1ccccc1)[C@@H]1O[C@@H]3CO[C@@H](c4ccccc4)O[C@H]3[C@H](N)[C@H]1OC2=O` the inhibition at 10 µM [1] was 72.6%, the inhibition at 10 µM [2] was 8.7% and the IC50 [3] was 8.19 µM. For the same compound, the inhibition at 10 µM [4] was 48.4% and the IC50 at 48 h [5] was 39.3 µM.

With `COc1c(OCc2ccccc2)cc2c(c1OCc1ccccc1)[C@@H]1O[C@@H]3CO[C@@H](c4ccccc4)O[C@H]3[C@@H](O)[C@H]1OC2=O` the inhibition at 10 µM [1] was 11.2%.

Work on `COc1c(OCc2ccccc2)cc2c(c1OCc1ccccc1)[C@@H]1O[C@@H]3CO[C@@H](c4ccccc4)O[C@H]3[C@@H](OS(=O)(=O)C(F)(F)F)[C@H]1OC2=O` yielded an inhibition at 10 µM [1] of 75.9%, an inhibition at 10 µM [2] of 63.1% and an IC50 [3] of 8.05 µM. For the same compound, the inhibition at 10 µM [4] was 68.6% and the IC50 at 48 h [5] was 44.2 µM.

For `CCCCCCCOc1cc2c(c(OCCCCCCC)c1OC)[C@@H]1O[C@H](CO)[C@@H](OCc3ccccc3)[C@H](O)[C@H]1OC2=O`, the inhibition at 10 µM [1] was 69.8%, the inhibition at 10 µM [2] was 51.4% and the IC50 [3] was 10.6 µM. It also gave an inhibition at 10 µM [4] of 51.3% and an IC50 at 48 h [5] of 16.1 µM.

Work on `CCCCCCCOc1cc2c(c(OCCCCCCC)c1OC)[C@@H]1O[C@H](COCc3ccccc3)[C@@H](O)[C@H](O)[C@H]1OC2=O` yielded an inhibition at 10 µM [1] of 99.4%, an inhibition at 10 µM [2] of 95.9% and an IC50 [3] of 7.66 µM. For the same compound, the inhibition at 10 µM [4] was 99.6% and the IC50 at 48 h [5] was 10.1 µM.

For `CCCCCCCOc1cc2c(c(OCCCCCCC)c1OC)[C@@H]1O[C@@H]3CO[C@@H](c4ccccc4)O[C@H]3[C@H](O)[C@H]1OC2=O`, the inhibition at 10 µM [1] was -6.83%.

With `CCCCCCOc1cc2c(c(OCCCCCC)c1OC)[C@@H]1O[C@H](CO)[C@@H](O)[C@H](O)[C@H]1OC2=O` the inhibition at 10 µM [1] was 98.1%, the inhibition at 10 µM [2] was 61.9% and the IC50 [3] was 8.16 µM. The inhibition at 10 µM [4] was 67.4% and the IC50 at 48 h [5] was 5.21 µM.

Compound `COc1c(OCc2ccccc2)cc2c(c1OCc1ccccc1)[C@@H]1O[C@@H]3CO[C@@H](c4ccccc4)O[C@H]3[C@H](OS(=O)(=O)C(F)(F)F)[C@H]1OC2=O` has an inhibition at 10 µM [1] of -1.62%.

For `COc1c(OCc2ccccc2)cc2c(c1OCc1ccccc1)[C@@H]1O[C@@H]3CO[C@@H](c4ccccc4)O[C@H]3[C@H](N=[N+]=[N-])[C@H]1OC2=O`, the inhibition at 10 µM [1] was -2.26%.

Compound `COc1c(O)cc2c(c1O)[C@@H]1O[C@@H]3CO[C@@H](c4ccccc4)O[C@H]3[C@H](O)[C@H]1OC2=O` has an inhibition at 10 µM [1] of -3.78%.

With `COc1c(OCc2ccccc2)cc2c(c1OCc1ccccc1)[C@@H]1O[C@@H]3CO[C@@H](c4ccccc4)O[C@H]3[C@H](O)[C@H]1OC2=O` the inhibition at 10 µM [1] was 91.4%, the inhibition at 10 µM [2] was 76.9% and the IC50 [3] was 3.52 µM. For the same compound, the inhibition at 10 µM [4] was 71%, the selectivity ratio [6] was 5.96 and the IC50 at 48 h [5] was 21 µM.

Compound `COc1c(O)cc2c(c1O)[C@@H]1O[C@H](CO)[C@@H](O)[C@H](O)[C@H]1OC2=O` [BERGENIN] has an inhibition at 10 µM [1] of 11.7%, an inhibition at 10 µM [2] of 18.3% and an inhibition at 10 µM [4] of -6.2%.

Work on `C[C@H]1C[C@H]2[C@@H]3CCC4=CC(=O)C=C[C@]4(C)[C@@]3(F)[C@@H](O)C[C@]2(C)[C@@]1(O)C(=O)CO` [BETAMETHASONE] yielded an inhibition at 10 µM [1] of 89.6%, an inhibition at 10 µM [2] of 96.9% and an inhibition at 10 µM [4] of 99.3%.

In the case of `C/C=C/C[C@@H](C)[C@@H](O)[C@H]1C(=O)N[C@@H](CC)C(=O)N(C)CC(=O)N(C)[C@@H](CC(C)C)C(=O)N[C@@H](C(C)C)C(=O)N(C)[C@@H](CC(C)C)C(=O)N[C@@H](C)C(=O)N[C@H](C)C(=O)N(C)[C@@H](CC(C)C)C(=O)N(C)[C@@H](CC(C)C)C(=O)N(C)[C@@H](C(C)C)C(=O)N1C` [CYCLOSPORINE], the inhibition at 1 µM [7] is reported as 93.5%.
